Laboratory results from ChEMBL document CHEMBL4680084, “New β-Lactam Derivatives Modulate Cell Adhesion and Signaling Mediated by RGD-Binding and Leukocyte Integrins” (J Med Chem, 2016).
Numbered stars: 1 amine (or outer) side, 2 acyl side, 3 side chain; on linkers, the order of the positions; unused ones are H or OH. Square brackets hold non-standard residues; d marks the D form. Peptide text beside a SMILES is read from it. * marks the point of attachment. X1 = O=C(Cc1ccc(N[*:1])cc1)[*:2]; NH(2-Me-phenyl) = Cc1ccccc1N*; CO = O=C([*:1])[*:2]

Experiments:
[1] = target: T1, Integrin alpha-L/beta-2 (LFA-1) (Homo sapiens, UniProt P05107+P20701); assay: Antagonist activity at alphaLbeta2 in human Jurkat E6.1 cells assessed as reduction in cell adhesion to ICAM1 pre-incubated for 30 mins before ICAM1 and further incubated for 30 mins by […]; format: cell-based
Outline: (§1)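 Jurkat E6.1 cells labelled with CellTracker green CMFDA (12.5 µM, 30 min, 37 °C), washed, then pre-incubated 30 min at 37 °C with compound or methanol. Plated at 500,000/well on VCAM-1 (α4β1) or ICAM-1 (αLβ2) coated wells (5 µg/mL) for 30 min at 37 °C. Cells lysed in 0.5% Triton X-100; fluorescence read Ex485/Em535. Quadruplicate, at least three repeats.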

[2] = test system: SK-MEL-24; assay: Toxicity in human SK-MEL-24 cells assessed as induction of cell necrosis and/or apoptosis incubated for 3 hrs by annexin V-PE and 7-AAD staining based by flow cytometry; conditions: sk-mel-24, 3 h
Outline: (§2)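 After 3 h incubation, cells resuspended in complete medium and stained with annexin V-PE/7-AAD reagent for 20 min at room temperature in the dark. Flow cytometry sorted cells into viable, early apoptotic and late apoptotic/necrotic populations.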

[3] = test system: HEL; assay: Toxicity in human HEL cells assessed as induction of cell necrosis and/or apoptosis incubated for 3 hrs by annexin V-PE and 7-AAD staining based by flow cytometry; outline: as §2
[4] = test system: K562; assay: Toxicity in human K562 cells assessed as induction of cell necrosis and/or apoptosis incubated for 3 hrs by annexin V-PE and 7-AAD staining based by flow cytometry; conditions: k562, 3 h; outline: as §2
[5] = test system: HT-29; assay: Toxicity in human HT-29 cells assessed as induction of cell necrosis and/or apoptosis incubated for 3 hrs by annexin V-PE and 7-AAD staining based by flow cytometry; conditions: ht-29, 3 h; outline: as §2
[6] = test system: MCF7; assay: Toxicity in human MCF7 cells assessed as induction of cell necrosis and/or apoptosis incubated for 3 hrs by annexin V-PE and 7-AAD staining based by flow cytometry; conditions: mcf7, 3 h; outline: as §2
[7] = target: T1, Integrin alpha-L/beta-2 (LFA-1); assay: Agonist activity at alphaLbeta2 in human Jurkat E6.1 cells assessed as increase in cell adhesion to ICAM1 pre-incubated for 30 mins before ICAM1 and further incubated for 30 mins by […]; format: cell-based; outline: as §1
[8] = target: T2, Integrin alpha-4/beta-1 (Homo sapiens, UniProt P05556+P13612); assay: Agonist activity at alpha4beta1 in human Jurkat E6.1 cells assessed as increase in cell adhesion to VCAM1 pre-incubated for 30 mins before VCAM1 and further incubated for 30 mins by […]; format: cell-based; outline: as §1
[9] = target: T2, Integrin alpha-4/beta-1; assay: Antagonist activity at alpha4beta1 in human Jurkat E6.1 cells assessed as reduction in cell adhesion to VCAM1 pre-incubated for 30 mins before VCAM1 and further incubated for 30 mins by […]; format: cell-based
[10] = target: T3, Integrin alpha-IIb/beta-3 (Homo sapiens, UniProt P05106+P08514); assay: Agonist activity at alpha2bbeta3 in human HEL cells assessed as increase in cell adhesion to fibrinogen pre-incubated for 30 mins before fibrinogen and further incubated for 1 hr by nitrophenyl-N-acetyl-beta-D-glucosaminide substrate based chromogenic assay
Outline: (§3)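 Compound or methanol vehicle pre-incubated with cells for 30 min at room temperature. Cells then plated on wells coated overnight at 4 °C with fibronectin 10 µg/mL (SK-MEL-24, K562, HT-29) or fibrinogen 10 µg/mL (MCF7, HEL). Seeding was 50,000 cells/well, or 100000 for HEL. Adhesion ran 1 h at room temperature. Wells washed with 1% BSA/PBS. Quadruplicate, at least three repeats.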

[11] = target: T3, Integrin alpha-IIb/beta-3; assay: Antagonist activity at alpha2bbeta3 in human HEL cells assessed as reduction in cell adhesion to fibrinogen pre-incubated for 30 mins before fibrinogen and further incubated for 1 hr by nitrophenyl-N-acetyl-beta-D-glucosaminide substrate based chromogenic assay; outline: as §3
[12] = target: T4, Integrin alpha-V/beta-3 (Homo sapiens, UniProt P05106+P06756); assay: Agonist activity at alphaVbeta3 in human SK-MEL-24 cells assessed as increase in cell adhesion to fibronectin pre-incubated for 30 mins before fibronectin and further incubated for 1 hr by nitrophenyl-N-acetyl-beta-D-glucosaminide substrate based chromogenic assay
Outline: as §3, with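 “BSA/PBS. Adherent cells read by hexosaminidase substrate, absorbance 405 nm.” for “BSA/PBS.”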

[13] = target: T5, Integrin alpha-5/beta-1 (Homo sapiens, UniProt P05556+P08648); assay: Antagonist activity at alpha5beta1 in human K562 cells assessed as reduction in cell adhesion to fibronectin pre-incubated for 30 mins before fibronectin and further incubated for 1 hr by nitrophenyl-N-acetyl-beta-D-glucosaminide substrate based chromogenic assay
Outline: as §3, with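 “BSA/PBS. Adherent cells read by hexosaminidase substrate, absorbance 405 nm.” for “BSA/PBS.”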

[14] = target: T4, Integrin alpha-V/beta-3; assay: Antagonist activity at alphaVbeta3 in human SK-MEL-24 cells assessed as reduction in cell adhesion to fibronectin pre-incubated for 30 mins before fibronectin and further incubated for 1 hr by nitrophenyl-N-acetyl-beta-D-glucosaminide substrate based chromogenic assay; outline: as §3
[15] = target: T6, Integrin alpha-V/beta-6 (Homo sapiens, UniProt P06756+P18564); assay: Agonist activity at alphaVbeta6 in human HT-29 cells assessed as increase in cell adhesion to fibronectin pre-incubated for 30 mins before fibronectin and further incubated for 1 hr by nitrophenyl-N-acetyl-beta-D-glucosaminide substrate based chromogenic assay
Outline: as §3, with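 “BSA/PBS. Adherent cells read by hexosaminidase substrate, absorbance 405 nm.” for “BSA/PBS.”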

[16] = target: T7, Integrin alpha-V/beta-5 (Homo sapiens, UniProt P06756+P18084); assay: Agonist activity at alphaVbeta5 in human MCF7 cells assessed as increase in cell adhesion to fibrinogen pre-incubated for 30 mins before fibrinogen and further incubated for 1 hr by nitrophenyl-N-acetyl-beta-D-glucosaminide substrate based chromogenic assay
Outline: as §3, with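 “BSA/PBS. Adherent cells read by hexosaminidase substrate, absorbance 405 nm.” for “BSA/PBS.”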

[17] = target: T6, Integrin alpha-V/beta-6; assay: Antagonist activity at alphaVbeta6 in human HT-29 cells assessed as reduction in cell adhesion to fibronectin pre-incubated for 30 mins before fibronectin and further incubated for 1 hr by nitrophenyl-N-acetyl-beta-D-glucosaminide substrate based chromogenic assay; outline: as §3
[18] = target: T7, Integrin alpha-V/beta-5; assay: Antagonist activity at alphaVbeta5 in human MCF7 cells assessed as reduction in cell adhesion to fibrinogen pre-incubated for 30 mins before fibrinogen and further incubated for 1 hr by nitrophenyl-N-acetyl-beta-D-glucosaminide substrate based chromogenic assay; outline: as §3
[19] = target: T5, Integrin alpha-5/beta-1; assay: Agonist activity at alpha5beta1 in human K562 cells assessed as increase in cell adhesion to fibronectin pre-incubated for 30 mins before fibronectin and further incubated for 1 hr by nitrophenyl-N-acetyl-beta-D-glucosaminide substrate based chromogenic assay
Outline: as §3, with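 “BSA/PBS. Adherent cells read by hexosaminidase substrate, absorbance 405 nm.” for “BSA/PBS.”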

[20] = target: T4, Integrin alpha-V/beta-3; assay: Inhibition of fibronectin binding to human recombinant alphaVbeta3 expressed in HEK293 cells incubated for 1 hr by […] competitive solid-phase binding assay; format: cell-based
[21] = target: T6, Integrin alpha-V/beta-6; assay: Inhibition of fibronectin binding to alphaVbeta6 isolated form human HT-29 cells incubated for 1 hr by […] competitive solid-phase binding assay; format: tissue-based
[22] = target: T3, Integrin alpha-IIb/beta-3; assay: Inhibition of fibrinogen binding to alpha2bbeta3 isolated from human HEL cells incubated for 1 hr by […] competitive solid-phase binding assay
[23] = target: T2, Integrin alpha-4/beta-1; assay: Inhibition of fibronectin binding to […] isolated from human Jurkat E6.1 cells incubated for 1 hr by scintillation-proximity assay based competitive solid-phase binding assay; format: tissue-based
[24] = target: T7, Integrin alpha-V/beta-5; assay: Inhibition of fibrinogen binding to alphaVbeta5 isolated form human mCf7 cells incubated for 1 hr by […] competitive solid-phase binding assay
[25] = target: T5, Integrin alpha-5/beta-1; assay: Inhibition of fibronectin binding to alpha5beta1 isolated from human K562 cells incubated for 1 hr by […] competitive solid-phase binding assay; format: tissue-based
Outline: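 Plates coated overnight at 4 °C in carbonate buffer pH 9.6 with fibronectin 0.5 µg/mL (αvβ3, αvβ6, α5β1), fibrinogen 10 µg/mL (αIIbβ3, αvβ5) or ICAM-1 (αLβ2). Blocked 1 h in buffer containing Ca/Mg/Mn 1 mM each and 1% BSA. Purified integrin (3–10 µg/mL) incubated with compound (10⁻⁴–10⁻¹⁰ M) 1 h at room temperature. Bound integrin detected with primary antibody then AlexaFluor488 secondary, Ex485/Em535. Duplicate, at least three repeats.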

IC50 [1] [µM] | EC50 [10] [µM] | IC50 [11] [µM] | IC50 [13] [µM] | IC50 [14] [µM] | EC50 [15] [µM] | IC50 [17] [µM] | IC50 [18] [µM] | Molecule | Activity [2] | Activity [3] | Activity [4] | Activity [5] | Activity [6] | EC50 [7] [µM] | EC50 [8] [µM] | IC50 [9] [µM] | EC50 [12] [µM] | EC50 [16] [µM] | other results
0.00084 | – | – | – | – | – | – | – | Cc1ccccc1NC(=O)Nc1ccc(CC(=O)N[C@@H](CC(C)C)C(=O)N[C@@H](CC(=O)O)C(=O)N[C@H](C(=O)N2CCC[C@H]2C(=O)O)C(C)C)cc1 ({NH(2-Me-phenyl)-CO}-[X1]LDVP-OH) | Non-Toxic | Non-Toxic | Non-Toxic | Non-Toxic | Non-Toxic | – | – | – | – | – | –
– | > 5 | > 5 | > 5 | – | > 5 | > 5 | 2.28 | Ac-DRLDS-OH | Non-Toxic | Non-Toxic | Non-Toxic | Non-Toxic | Non-Toxic | – | – | – | – | – | EC50 [19]: > 5 µM
1.63 | 0.311 | – | – | 0.0409 | > 5 | > 5 | – | O=C(O)CC1CC(=O)N1 (stereo not drawn) | Non-Toxic | Non-Toxic | Non-Toxic | Non-Toxic | Non-Toxic | – | > 5 | > 5 | – | 0.376 | IC50 [20]: 0.0019 µM; IC50 [21]: > 1 µM; IC50 [22]: 0.265 µM; IC50 [23]: > 1 µM; IC50 [24]: 0.0024 µM; EC50 [19]: 1.03 µM; IC50 [25]: > 1 µM

The remaining lines, values behind:

Molecule | IC50 [1] [µM] | EC50 [10] [µM] | IC50 [11] [µM] | IC50 [13] [µM] | IC50 [14] [µM] | EC50 [15] [µM] | IC50 [17] [µM] | IC50 [18] [µM] | Activity [2] | Activity [3] | Activity [4] | Activity [5] | Activity [6] | EC50 [7] [µM] | EC50 [8] [µM] | IC50 [9] [µM] | EC50 [12] [µM] | EC50 [16] [µM] | other results
O=C(O)CC1CC(=O)N1C(=O)NCc1ccccc1 (stereo not drawn) | > 5 | > 5 | > 5 | 0.417 | > 5 | > 5 | > 5 | > 5 | Non-Toxic | Non-Toxic | Non-Toxic | Non-Toxic | Non-Toxic | > 5 | > 5 | > 5 | > 5 | > 5 | –
CC(C)[C@@H]1NC(=O)[C@@H](Cc2ccccc2)NC(=O)[C@H](CC(=O)O)NC(=O)CNC(=O)[C@H](CCCN=C(N)N)NC1=O [CYCLORGDFV] | – | – | – | – | – | – | – | – | Non-Toxic | Non-Toxic | Non-Toxic | Non-Toxic | Non-Toxic | – | – | – | – | – | –
Nc1ccc(CNC(=O)N2C(=O)CC2CC(=O)NCCC(=O)O)cc1.O=C(O)C(F)(F)F (stereo not drawn) | > 5 | > 5 | > 5 | 1.05 | > 5 | > 5 | > 5 | > 5 | Non-Toxic | Non-Toxic | Non-Toxic | Non-Toxic | Non-Toxic | > 5 | > 5 | > 5 | > 5 | > 5 | –
CCCCS(=O)(=O)N[C@@H](Cc1ccc(OCCCCC2CCNCC2)cc1)C(=O)O [TIROFIBAN] | – | – | – | – | – | – | – | – | Non-Toxic | Non-Toxic | Non-Toxic | Non-Toxic | Non-Toxic | – | – | – | – | – | –
NCc1ccc(NC(=O)N2C(=O)C[C@H]2C(=O)O)cc1.O=C(O)C(F)(F)F | > 5 | > 5 | > 5 | – | > 5 | > 5 | > 5 | > 5 | Non-Toxic | Non-Toxic | Non-Toxic | Non-Toxic | Non-Toxic | > 5 | > 5 | > 5 | > 5 | > 5 | –
H-GRGDTP-OH | – | > 5 | > 5 | 0.00062 | 0.925 | > 5 | > 5 | 0.0342 | Non-Toxic | Non-Toxic | Non-Toxic | Non-Toxic | Non-Toxic | – | – | – | – | – | –
